Measured values taken from ChEMBL document CHEMBL1122917, “Vinblastin-23-oyl amino acid derivatives: chemistry, physicochemical data, toxicity, and antitumor activities against P388 and L1210 leukemias” (J Med Chem, 1985).

Tests used:
Format in all cases: functional
[1] = tested on: Mus musculus; test: Number of survivors on 60th day at dose 70 mg/kg/day in 10 mice implanted with P388 leukemia cell line
In short: (§1)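 Female DBA2 mice inoculated iv on day 0 with 10^4 P388 cells; single iv treatment on day 1 with drug as sulfate salt in physiological saline. Survival followed; %ILS from all deaths and survivors as (T/C × 100) − 100, maximal MST 30 days; survivors counted on days 30 and 60. Most experiments confirmed three times.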

[2] = tested on: Mus musculus; test: Number of survivors on 60th day at dose 20 mg/kg/day in 10 mice implanted with P388 leukemia cell line; 0/10
[3] = tested on: Mus musculus; test: Percent increase in life span at dose 60 mg/kg/day in 10 mice implanted with P388 leukemia cell line; in short: as §1
[4] = tested on: Mus musculus; test: Percent increase in life span at dose 20 mg/kg/day in 10 mice implanted with P388 leukemia cell line; in short: as §1
[5] = tested on: Mus musculus; test: Number of survivors on 30th day at dose 40 mg/kg/day in 10 mice implanted with P388 leukemia cell line; 1/10
[6] = tested on: Mus musculus; test: Number of survivors on 60th day at dose 60 mg/kg/day in 10 mice implanted with P388 leukemia cell line; 2/10
[7] = tested on: Mus musculus; test: Percent increase in life span at dose 40 mg/kg/day in 10 mice implanted with P388 leukemia cell line; in short: as §1
[8] = tested on: Mus musculus; test: Number of survivors on 60th day at dose 40 mg/kg/day in 10 mice implanted with P388 leukemia cell line; 1/10
[9] = tested on: Mus musculus; test: Number of survivors on 30th day at dose 70 mg/kg/day in 10 mice implanted with P388 leukemia cell line; 0/10
[10] = tested on: Mus musculus; test: Number of survivors on 30th day at dose 50 mg/kg/day in 10 mice implanted with P388 leukemia cell line; 1/10
[11] = tested on: Mus musculus; test: Number of survivors on 30th day at dose 60 mg/kg/day in 10 mice implanted with P388 leukemia cell line; 3/10
[12] = tested on: Mus musculus; test: Number of survivors on 30th day at dose 20 mg/kg/day in 10 mice implanted with P388 leukemia cell line; 0/10
[13] = tested on: Mus musculus; test: Percent increase in life span at dose 50 mg/kg/day in 10 mice implanted with P388 leukemia cell line; in short: as §1
[14] = tested on: Mus musculus; test: Number of survivors on 60th day at dose 50 mg/kg/day in 10 mice implanted with P388 leukemia cell line; 0/10
[15] = tested on: Mus musculus; test: Percent increase in life span at dose 70 mg/kg/day in 10 mice implanted with P388 leukemia cell line; in short: as §1
[16] = tested on: Mus musculus; test: Number of survivors of DBA2 mice on 60th day after inoculation with L1210 leukemia cell line intravenously at a dose of 15 mg/kg/day; 0/10; settings: route intravenous
[17] = tested on: Mus musculus; test: Percent increase in life span of DBA2 mice after inoculation with L1210 leukemia intravenously at a dose of 15 mg/kg per day; settings: route intravenous
[18] = tested on: Mus musculus; test: Number of survivors on 30th day at dose 4 mg/kg/day in 10 mice implanted with P388 leukemia cell line
[19] = tested on: Mus musculus; test: Number of survivors on 60th day at dose 5 mg/kg/day in 10 mice implanted with P388 leukemia cell line
[20] = tested on: Mus musculus; test: Number of survivors on 60th day at dose 10 mg/kg/day in 10 mice implanted with P388 leukemia cell line
[21] = tested on: Mus musculus; test: Number of survivors on 30th day at dose 12.5 mg/kg/day in 10 mice implanted with P388 leukemia cell line
[22] = tested on: Mus musculus; test: Number of survivors on 60th day at dose 7 mg/kg/day in 10 mice implanted with P388 leukemia cell line; in short: as §1
[23] = tested on: Mus musculus; test: Percent increase in life span at dose 12.5 mg/kg/day in 10 mice implanted with P388 leukemia cell line; in short: as §1
[24] = tested on: Mus musculus; test: Percent increase in life span at dose 17.5 mg/kg/day in 10 mice implanted with P388 leukemia cell line
[25] = tested on: Mus musculus; test: Number of survivors on 60th day at dose 15 mg/kg/day in 10 mice implanted with P388 leukemia cell line
[26] = tested on: Mus musculus; test: Percent increase in life span at dose 7 mg/kg/day in 10 mice implanted with P388 leukemia cell line; in short: as §1
[27] = tested on: Mus musculus; test: Number of survivors of DBA2 mice on 30th day after inoculation with L1210 leukemia cell line intravenously at a dose of 15 mg/kg/day; 0/10; settings: route intravenous
[28] = tested on: Mus musculus; test: Percent increase in life span at dose 14 mg/kg/day in 10 mice implanted with P388 leukemia cell line; in short: as §1
[29] = tested on: Mus musculus; test: Number of survivors on 60th day at dose 14 mg/kg/day in 10 mice implanted with P388 leukemia cell line
[30] = tested on: Mus musculus; test: Percent increase in life span at dose 10 mg/kg/day in 10 mice implanted with P388 leukemia cell line; in short: as §1
[31] = tested on: Mus musculus; test: Number of survivors on 30th day at dose 17.5 mg/kg/day in 9 mice implanted with P388 leukemia cell line
[32] = tested on: Mus musculus; test: Percent increase in life span at dose 5 mg/kg/day in 10 mice implanted with P388 leukemia cell line; in short: as §1
[33] = tested on: Mus musculus; test: Number of survivors on 30th day at dose 7 mg/kg/day in 10 mice implanted with P388 leukemia cell line
[34] = tested on: Mus musculus; test: Number of survivors on 30th day at dose 15 mg/kg/day in 10 mice implanted with P388 leukemia cell line
[35] = tested on: Mus musculus; test: Number of survivors on 60th day at dose 17.5 mg/kg/day in 9 mice implanted with P388 leukemia cell line
[36] = tested on: Mus musculus; test: Number of survivors on 30th day at dose 5 mg/kg/day in 10 mice implanted with P388 leukemia cell line
[37] = tested on: Mus musculus; test: Number of survivors on 30th day at dose 14 mg/kg/day in 10 mice implanted with P388 leukemia cell line
[38] = tested on: Mus musculus; test: Number of survivors on 60th day at dose 4 mg/kg/day in 10 mice implanted with P388 leukemia cell line
[39] = tested on: Mus musculus; test: Percent increase in life span at dose 4 mg/kg/day in 10 mice implanted with P388 leukemia cell line; settings: Mus musculus, P388; in short: as §1
[40] = tested on: Mus musculus; test: Number of survivors on 60th day at dose 12.5 mg/kg/day in 10 mice implanted with P388 leukemia cell line
[41] = tested on: Mus musculus; test: Number of survivors on 30th day at dose 10 mg/kg/day in 10 mice implanted with P388 leukemia cell line
[42] = tested on: Mus musculus; test: Number of survivors on 60th day at dose 8 mg/kg/day in 10 mice implanted with P388 leukemia cell line; in short: as §1
[43] = tested on: Mus musculus; test: Number of survivors on 30th day at dose 8 mg/kg/day in 10 mice implanted with P388 leukemia cell line
[44] = tested on: Mus musculus; test: Number of survivors on 60th day at dose 11 mg/kg/day in 10 mice implanted with P388 leukemia cell line
[45] = tested on: Mus musculus; test: Number of survivors of DBA2 mice on 60th day after inoculation with L1210 leukemia cell line intravenously at a dose of 9 mg/kg/day; 0/10; settings: route intravenous
In short: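 Female DBA₂ mice received 10⁴ L1210 cells iv on day 0. Compounds were given iv as sulfate salts in physiological saline, as a single dose on day 1 (mg/kg per day). Groups were 10 mice. Survivors were counted on day 60. Cells were maintained by ip passage in DBA₂ mice.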

[46] = tested on: Mus musculus; test: Number of survivors on 60th day at dose 6 mg/kg/day in 10 mice implanted with P388 leukemia cell line
[47] = tested on: Mus musculus; test: Percent increase in life span at dose 11 mg/kg/day in 10 mice implanted with P388 leukemia cell line; in short: as §1
[48] = tested on: Mus musculus; test: Number of survivors of DBA2 mice on 30th day after inoculation with L1210 leukemia cell line intravenously at a dose of 10 mg/kg/day; 0/10; settings: route intravenous
[49] = tested on: Mus musculus; test: Percent increase in life span at dose 8 mg/kg/day in 10 mice implanted with P388 leukemia cell line; in short: as §1
[50] = tested on: Mus musculus; test: Number of survivors on 30th day at dose 11 mg/kg/day in 10 mice implanted with P388 leukemia cell line
[51] = tested on: Mus musculus; test: Percent increase in life span of DBA2 mice after inoculation with L1210 leukemia intravenously at a dose of 9 mg/lg per day
[52] = tested on: Mus musculus; test: Percent increase in life span of DBA2 mice after inoculation with L1210 leukemia intravenously at a dose of 10 mg/lg per day
[53] = tested on: Mus musculus; test: Number of survivors of DBA2 mice on 30th day after inoculation with L1210 leukemia cell line intravenously at a dose of 9 mg/kg/day; 0/10; settings: route intravenous
[54] = tested on: Mus musculus; test: Percent increase in life span at dose 6 mg/kg/day in 10 mice implanted with P388 leukemia cell line; in short: as §1
[55] = tested on: Mus musculus; test: Number of survivors of DBA2 mice on 60th day after inoculation with L1210 leukemia cell line intravenously at a dose of 10 mg/kg/day; 0/10; settings: route intravenous
[56] = tested on: Mus musculus; test: Number of survivors on 30th day at dose 6 mg/kg/day in 10 mice implanted with P388 leukemia cell line

## CCOC(=O)[C@H](Cc1ccc(O)cc1)NC(=O)[C@@]1(O)[C@H](O)[C@]2(CC)C=CCN3CC[C@@]4(c5cc([C@@]6(C(=O)OC)C[C@H]7C[N@](CCc8c6[nH]c6ccccc86)C[C@](O)(CC)C7)c(OC)cc5N(C)[C@@]14C)[C@@H]32
[1]
  Survivors: 0
[2]
  Survivors: 0
[3]
  ILS at 60 mg/kg/day: 49.5%
[4]
  ILS at 20 mg/kg/day: 29.9%
[5]
  Survivors: 1
[6]
  Survivors: 2
[7]
  ILS at 40 mg/kg/day: 53.3%
[8]
  Survivors: 1
[9]
  Survivors: 0
[10]
  Survivors: 1
[11]
  Survivors: 3
[12]
  Survivors: 0
[13]
  ILS at 50 mg/kg/day: 49.5%
[14]
  Survivors: 0
[15]
  ILS at 70 mg/kg/day: 49.5%

## CCOC(=O)[C@@H](NC(=O)[C@@]1(O)[C@H](O)[C@]2(CC)C=CCN3CC[C@@]4(c5cc([C@@]6(C(=O)OC)C[C@H]7C[N@](CCc8c6[nH]c6ccccc86)C[C@](O)(CC)C7)c(OC)cc5N(C)[C@@]14C)[C@@H]32)C(C)C
[16]
  Survivors: 0
[17]
  ILS at 15 mg/kg/day: 67%
[18]
  Survivors: 1
[19]
  Survivors: 0
[20]
  Survivors: 0
[21]
  Survivors: 2
[22]
  Survivors: 0
[23]
  ILS at 12.5 mg/kg/day: 82.6%
[24]
  ILS at 17.5 mg/kg/day: 22.2%
[25]
  Survivors: 2
[26]
  ILS at 7 mg/kg/day: 40%
[27]
  Survivors: 0
[28]
  ILS at 14 mg/kg/day: 108%
[29]
  Survivors: 0
[30]
  ILS at 10 mg/kg/day: 53.4%
[31]
  Survivors: 0
[32]
  ILS at 5 mg/kg/day: 17.2%
[33]
  Survivors: 0
[34]
  Survivors: 3
[35]
  Survivors: 0
[36]
  Survivors: 0
[37]
  Survivors: 2
[38]
  Survivors: 1
[39]
  ILS at 4 mg/kg/day: 13.5%
[40]
  Survivors: 0
[41]
  Survivors: 0

## CCOC(=O)C(CC(C)C)NC(=O)[C@@]1(O)[C@H](O)[C@]2(CC)C=CCN3CC[C@@]4(c5cc([C@@]6(C(=O)OC)C[C@H]7CN(CCc8c6[nH]c6ccccc86)C[C@](O)(CC)C7)c(OC)cc5N(C)[C@@]14C)[C@@H]32 (stereo not given in full)
[20]
  Survivors: 2
[42]
  Survivors: 1
[21]
  Survivors: 6
[43]
  Survivors: 2
[44]
  Survivors: 0
[23]
  ILS at 12.5 mg/kg/day: > 146%
[45]
  Survivors: 0
[46]
  Survivors: 0
[28]
  ILS at 14 mg/kg/day: 30%
[47]
  ILS at 11 mg/kg/day: 155%
[48]
  Survivors: 0
[29]
  Survivors: 0
[30]
  ILS at 10 mg/kg/day: > 146%
[49]
  ILS at 8 mg/kg/day: 46.5%
[50]
  Survivors: 3
[51]
  ILS: 27%
[52]
  ILS: 29.4%
[53]
  Survivors: 0
[37]
  Survivors: 2
[54]
  ILS at 6 mg/kg/day: 26.7%
[40]
  Survivors: 1
[55]
  Survivors: 0
[41]
  Survivors: 7
[56]
  Survivors: 0
